Screening data (PubChem BioAssay)
Calb FLC – C. albicans growth inhibition with fluconazole, primary screen, CaCi-2 strain, Alamar Blue fluorescence | C. albicans CaCi-2 (fluconazole-resistant clinical isolate) + fluconazole, 48 h | growth inhibition, % (concentration not given with the values) | hit rate 0.57% among 300,000;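 active means growth inhibition above about 58% in most replicates, limit read from the data, passing the limit was not always enough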;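 further: all wells also contain fluconazole at 8 µg/ml as a sub-toxic cotreatment; 0% = median of DMSO wells and 100% = median of geldanamycin control wells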
Insulin prom up – insulin promoter activators in MIN6 cells, imaging, high-content screening, mouse beta cells; MIN6 insulin promoter-GFP reporter; stronger effect = higher value; z-score at 5 µM; hit rate 0.3% among 190,000; AID 1625, 2009;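 active means z-score above 3 at 5 µM with at least 500 cells counted in the well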
SR-BI DiI-HDL act – activators of SR-BI mediated DiI-HDL uptake, primary screen, ldlA[mSR-BI] CHO cells, DiI fluorescence | activation, % at 12.5 µM | 3 h; 100 = double the neutral-control signal | hit rate 0.096% among 320,000;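 active means mean replicate activation of at least 60% and every replicate at or above 60%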;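 further: 0% = median plate neutral-control signal and 100% = twice that signal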
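Assay system: CHO ldlA[mSR-BI] cells, LDL receptor-null, SR-BI overexpressing; medium: Ham's F12 with 0.5% BSA, HEPES 25 mM, pH 7.4; also added: DiI-HDL 10 µg/mL; timing: 3 h uptake period with compound, 37 °C; signal: DiI fluorescence, bottom read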
SR-BI HDL uptake – inhibitors of SR-BI mediated HDL lipid uptake, primary screen, ldlA[mSR-BI] cells, fluorescence, single point | hit rate 0.96% among 320,000 | Scavenger receptor class B member 1 (Mus musculus), Q61009 | inhibition, % at 12.5 µM | ldlA[mSR-BI] CHO cells, DiI-HDL uptake fluorescence, 3 h;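 active means mean replicate inhibition of at least 70% and a set share of replicates each scoring 70 or more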;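 further: 0% = median of neutral control wells and 100% = median of positive control wells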
Target sequence (Q61009 whole entry, looked up): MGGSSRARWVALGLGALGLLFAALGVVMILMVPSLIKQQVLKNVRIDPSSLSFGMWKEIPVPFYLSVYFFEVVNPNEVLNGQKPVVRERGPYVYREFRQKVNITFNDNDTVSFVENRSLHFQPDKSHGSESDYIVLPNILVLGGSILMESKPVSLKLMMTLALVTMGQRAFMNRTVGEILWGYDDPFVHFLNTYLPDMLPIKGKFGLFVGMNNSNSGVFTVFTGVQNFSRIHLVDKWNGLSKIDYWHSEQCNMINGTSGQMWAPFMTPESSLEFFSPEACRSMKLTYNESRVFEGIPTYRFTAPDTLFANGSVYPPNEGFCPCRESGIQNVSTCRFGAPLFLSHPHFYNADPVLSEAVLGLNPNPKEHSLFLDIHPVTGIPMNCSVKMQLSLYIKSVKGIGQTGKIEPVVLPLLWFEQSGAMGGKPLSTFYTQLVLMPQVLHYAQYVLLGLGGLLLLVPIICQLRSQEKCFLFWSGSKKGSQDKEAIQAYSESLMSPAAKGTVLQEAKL
HTR2A ag – mouse Htr2a agonists via beta-arrestin recruitment, primary screen, cell-based, luminescence; 5-hydroxytryptamine receptor 2A (Mus musculus), P35363; AID 624169, 2012; activation, % at 7.6 µM; CHO-K1 mHTR2A beta-arrestin complementation; percent of 30 µM serotonin response; hit rate 0.66% among 360,000;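 active means activation above a run cutoff, the mean activation of all tested compounds plus 3 SD, cut at about 14% in these data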;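 further: 0% = plate median of compound wells and 100% = 30 µM serotonin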
MIN6 prolif – inducers of MIN6 beta-cell proliferation, primary screen, ATP luminescence, uHTS; MIN6 cells proliferation, ATPlite luminescence, 48 h; cells starved in 0.2% serum; 100% = growth in 10% serum; proliferation, % at 10 µM; hit rate 0.29% among 330,000;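 active means compounds whose signal lies at least 3.5 SD above the mean of all wells on their plate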;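 further: 0% = DMSO-treated cells in low-serum medium and 100% = 10% serum control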
OPRM1 ag – OPRM1 agonists via beta-arrestin recruitment, confirmation, counter-screen for mouse HTR2A agonist project, cell-based, luminescence, single concentration; shares compounds with HTR2A ag; U2OS OPRM1 beta-arrestin PathHunter; DMSO 0%, DAMGO 9.3 µM 100%; hit rate 5.3% among 2,300; AID 624380, 2012; activation, % at 9.3 µM;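 active means mean activation above the mean of DMSO-only wells plus 3 SD, cut at about 0.5% in these data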
HTR2A ag conf – mouse HTR2A agonists, beta-arrestin recruitment, confirmation, cell-based, luminescence, CHO-K1 PathHunter, triplicate; shares compounds with HTR2A ag; DMSO 0%, 30 µM serotonin 100%; activation, % at 7.6 µM; hit rate 19% among 2,300; AID 624381, 2012;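 active means mean activation across triplicates above the hit threshold derived in the original primary screen, cut at about 15% in these data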
* hit, by the source's call; ? = inconclusive; . = no result given. This is a sample that favours compounds with a hit; in the whole collection about 2.4% have one here.

SMILES	Calb FLC	Insulin prom up	SR-BI DiI-HDL act	SR-BI HDL uptake	HTR2A ag	MIN6 prolif	OPRM1 ag	HTR2A ag conf
COc1ccc(NC(=O)CN(C)CC(=O)NCC(=O)Nc2ccc(F)cc2)cc1	4	.	5	-5	16*	-1	-1	-3
CC(C)Cc1cc(C(=O)Nc2ccc(F)cc2F)no1	-4	2.6	31	-31	18*	-2	-1	-3
O=C(CSc1nc(-c2cccs2)nc2ccccc12)NC1CCS(=O)(=O)C1 (stereo not given)	.	.	1	-1	19*	1	0.5*	-2
Cc1ccn2cc(C(=O)N3CCCC(Nc4ccc(F)cc4)C3)nc2c1 (stereo not given)	1	.	13	-13	18*	1	-1	1
Cc1c(C(=O)NCc2ccccn2)sc(=O)n1Cc1ccc(-c2ccccc2)cc1	.	.	.	.	25*	.	-1	-4
O=C(CSc1ccccc1F)NC(=O)c1ccccc1Br	.	.	10	-10	-1	2	.	.
COc1ccc(C(=O)NCC(=O)OCC(=O)c2cc(OC)c(OC)c(OC)c2)cc1OC	-5	-0.43	15	-15	15*	-1	-1	0
Cc1cc(C)c2c(=O)n3c(nc2c1)C(CC(C)C)NC(=O)c1cccnc1-3 (stereo not given)	.	.	.	.	-1	.	.	.
Cc1cnc(=O)[nH]c1SCC(=O)Nc1nccs1	-6	.	-2	2	15*	0	-1	-3
CC(C)(C)OC(=O)CNC(=O)c1[nH]cnc1C(=O)NC1CCN(C(=O)OC(C)(C)C)CC1	-6	.	10	-10	.	-1	.	.
COC(=O)[C@]12CCCCC=C1N(Cc1ccc(Cl)cc1Cl)C(=O)[C@H](CC(=O)N1CCC(c3ccccc3)CC1)C2	.	.	.	.	7	.	.	.
Cc1cc2cc(CCNC(=O)CCc3ccccc3)c(=O)[nH]c2cc1C	15	.	-2	2	22*	-5	-1	-3
CC(C)C(c1nnnn1C1CCCC1)N1CCC(C(N)=O)CC1 (stereo not given)	-16	-0.53	-49	49	0	-2	.	.
CCN(c1ccc(OC)cc1)S(=O)(=O)c1ccc2c(c1)CCN2C(=O)CCC(=O)O	1	0.52	-4	4	14*	-1	0	0
COc1cc(OC)cc(C(=O)Oc2ccc(/C=N/Nc3nc4ccccc4s3)cc2OC)c1	6	-0.67	-47	47	22*	0	0	-2
COc1cccc(-n2c(SCC(=O)N3CCCCC3)nc3c([nH]c4ccccc43)c2=O)c1	-2	-0.4	8	-8	21*	-2	-1	-4
Cc1c(C(=O)OCC(=O)NCC2CCCO2)cccc1[N+](=O)[O-] (stereo not given)	-7	0.11	29	-29	6	-3	.	.
CC(Oc1ccc(Br)cc1)C(=O)NCCCN1CCCC1=O (stereo not given)	.	.	-3	3	-1	4	.	.
O=C(COc1ccccc1Cl)N(Cc1cccs1)C1CCS(=O)(=O)C1 (stereo not given)	5	.	9	-9	20*	0	-1	-4
CCN(CC(=O)Nc1ccc2c(c1)OCCO2)C(=O)CC(NC(C)=O)c1ccccc1 (stereo not given)	4	.	15	-15	18*	-4	-1	-3
Cc1cccc2nc(-c3cccc(NC(=O)c4ccc(Cl)cc4)c3)cn12	26	-0.24	-43	43	22*	-6	-1	-4
CC12CCC(C(=O)N(CCCCN3CCN(c4ccccn4)CC3)C1=O)C2(C)C (stereo not given)	-33	.	-15	15	28*	-2	-1	90*
Cc1cc(C)c2[nH]c(C(=O)Nc3ccc(F)cc3Br)cc2c1	11	.	-41	41	-5	-5	.	.
COCCN(Cc1ccccc1)C(=O)c1cc(-c2ccc(OC)c(OC)c2)nc2ccccc12	17	.	-48	48	17*	-1	-1	-1
COc1ccc2c(C)cc(=O)oc2c1	.	.	-3	3	29*	.	-1	37*
SMILES	Calb FLC	Insulin prom up	SR-BI DiI-HDL act	SR-BI HDL uptake	HTR2A ag	MIN6 prolif	OPRM1 ag	HTR2A ag conf
CC(C)c1nc(SCC(=O)NCC2CCCO2)c2c(=O)n(C)c(=O)n(C)c2n1 (stereo not given)	0	.	9	-9	28*	-3	-1	-4
O=C(NCc1ccccc1)C(c1ccccc1)n1c(=O)c(-c2cc3ccccc3[nH]2)nc2ccccc21 (stereo not given)	.	.	.	.	-2	.	.	.
Clc1ccccc1CN1CCN(c2ncccn2)CC1	-5	.	9	-9	28*	-5	0	98*
Cc1ccc(-c2nc3c(c(SCC(=O)N4CCOCC4)n2)COC(C)(C)C3)cc1	35	.	-14	14	20*	3	0	-3
Cc1ccc(NC(=O)c2ncn(CCCN3CCN(Cc4cccc5ccccc45)CC3)n2)cc1C	.	.	-52	52	-7	.	.	.
COc1ccc(CN2C(=O)C(CC(=O)NC3CCCC3)CC(C(=O)N(C)C)=C2C)cc1 (stereo not given)	.	.	.	.	30*	.	-1	-2
O=C(Cc1ccccc1)NS(=O)(=O)c1ccccc1	.	.	.	.	1	.	.	.
CCCCNC(=O)c1cccc2c(=O)c(C)c(-c3ccccc3)oc12	-1	-1.3	38	-38	0	4	.	.
CCCCOC(=O)c1nc[nH]c1C(=O)OCCCC	-20	0.17	15	-15	1	-3	.	.
O=C1C[C@H]2[C@H](CO)[C@@H](OC(=O)c3ccc(-c4ccccc4)cc3)C[C@H]2O1	-1	.	3	-3	2	-3	.	.
CCC(=O)NCCc1cc2cc(C)c(C)cc2[nH]c1=O	-8	1	10	-10	12	-1	.	.
COc1ccc(-c2cc(-c3nc4ccccn4c3NCc3ccccc3)ccc2OC)cc1	.	.	-77	?	33*	-5	1.4*	29*
CCCCn1c(SCC(=O)OC)nc2c1c(=O)n(C)c(=O)n2C	7	-0.38	-19	19	5	-1	.	.
O=C(N/N=C/c1cc([N+](=O)[O-])ccc1O)NC12CC3CC(CC(C3)C1)C2	34	.	-5	5	2	-5	.	.
COc1cccc(N2CCN(C(=O)c3ccc(=O)oc3)CC2C)c1 (stereo not given)	-5	0.96	7	-7	21*	-3	-1	4
